Assay results reported in PubChem BioAssay AID489030 (Sanford-Burnham Center for Chemical Genomics, 2010).
Hit rate of the full screen: of about 330,000 compounds, about 2,400 (0.73%) were called active. Shown is part of a subset that was picked to be rich in actives. Values without a mark were called inactive. Rule for the calls: active = inhibition of at least 40% at 20 µM; inactive = the rest.

Target: Apoptotic protease-activating factor 1 (Homo sapiens) (UniProt O14727)
Test: inhibitors of human Apaf-1 apoptosome, primary screen, biochemical, DEVD-Rh110 fluorescence, uHTS (AID 489030);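 note: plate controls were DMSO wells for no effect and DEVD-CHO caspase inhibitor wells for full effect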
Details: reconstituted apoptosome caspase-3 activity, at 20 µM, hits give high values
Procedure, shortened: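 Medium: Hepes buffer, pH 7.5 / System: biochemical Apaf-1 apoptosome reconstitution / Measured by: Rh110 fluorescence, excitation 480 nm, emission 540 nm / Times: compound with Apaf-1, dATP, procaspase-3 30 min, then 50 min reaction, room temperature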

Chain of Apoptotic protease-activating factor 1 (Homo sapiens) (O14727 whole entry, looked up): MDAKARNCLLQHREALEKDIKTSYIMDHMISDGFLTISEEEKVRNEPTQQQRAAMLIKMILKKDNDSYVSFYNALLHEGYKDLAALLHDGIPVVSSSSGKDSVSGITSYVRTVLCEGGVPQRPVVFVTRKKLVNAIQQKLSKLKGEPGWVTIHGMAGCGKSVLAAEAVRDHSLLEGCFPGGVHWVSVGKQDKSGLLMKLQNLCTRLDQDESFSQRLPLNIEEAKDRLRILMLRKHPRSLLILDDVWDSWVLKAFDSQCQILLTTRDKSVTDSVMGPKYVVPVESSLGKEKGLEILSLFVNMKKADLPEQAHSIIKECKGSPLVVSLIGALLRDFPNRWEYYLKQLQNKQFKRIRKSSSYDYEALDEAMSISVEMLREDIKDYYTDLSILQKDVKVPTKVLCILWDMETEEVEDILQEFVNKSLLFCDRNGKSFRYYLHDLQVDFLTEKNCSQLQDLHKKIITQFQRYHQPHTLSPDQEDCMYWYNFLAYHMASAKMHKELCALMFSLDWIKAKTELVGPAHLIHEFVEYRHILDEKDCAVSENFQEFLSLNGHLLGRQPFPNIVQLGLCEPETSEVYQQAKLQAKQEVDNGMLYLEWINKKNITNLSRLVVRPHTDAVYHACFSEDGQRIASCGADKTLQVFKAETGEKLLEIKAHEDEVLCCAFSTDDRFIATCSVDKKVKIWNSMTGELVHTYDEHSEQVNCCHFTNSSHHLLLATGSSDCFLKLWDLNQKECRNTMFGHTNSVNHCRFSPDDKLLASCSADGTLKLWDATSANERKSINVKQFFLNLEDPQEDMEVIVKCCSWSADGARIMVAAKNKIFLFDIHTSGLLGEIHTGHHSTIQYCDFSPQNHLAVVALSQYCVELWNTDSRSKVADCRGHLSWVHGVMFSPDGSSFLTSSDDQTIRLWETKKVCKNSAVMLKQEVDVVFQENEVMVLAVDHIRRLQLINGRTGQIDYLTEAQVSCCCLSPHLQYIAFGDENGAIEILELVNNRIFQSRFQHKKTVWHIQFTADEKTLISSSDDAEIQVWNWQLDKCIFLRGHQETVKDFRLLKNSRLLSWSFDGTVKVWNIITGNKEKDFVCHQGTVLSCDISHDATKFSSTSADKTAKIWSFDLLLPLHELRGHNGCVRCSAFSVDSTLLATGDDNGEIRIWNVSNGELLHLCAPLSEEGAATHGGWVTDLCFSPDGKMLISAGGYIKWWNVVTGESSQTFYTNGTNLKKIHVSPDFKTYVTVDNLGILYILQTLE

| SMILES | inhibition |
| --- | --- |
| Cc1ccc(C(C)C)c(OCc2nnc(SCC(=O)Nc3nccs3)n2C)c1 | 11.4% |
| COc1cc2ccccc2cc1C(=O)N1CCOCC1 | -7.91% |
| CNC(=O)NC(=O)CSc1nnc(-c2ccc(F)cc2)n1CC1CCCO1 (configuration not stated) | -8.1% |
| Cc1ccc(C(=O)N/N=C/c2cccc3ccccc23)cn1 | -7.7% |
| Cc1cc(=O)cc(C)[nH]1 | -15% |
| COc1cc(/C=C2/C(=O)NN(c3cccc(Cl)c3)C2=O)cc(Br)c1O | 5.53% |
| CC[C@@H](C)[C@@H](C(=O)N1CCN(C(=O)OC(C)(C)C)CC1)n1cc(CCC(=O)O)nn1 | -7.69% |
| NC(N)=N/N=C/c1ccc(OCc2ccc(Cl)cc2Cl)cc1 | 65.5% (active) |
| Cc1ccc(NC2=NC(c3ccccc3)n3c(nc(C)cc3=O)N2)cc1 (configuration not stated) | 5.19% |
| CC(C)[C@@H]1COC(c2cccc(C3=N[C@H](C(C)C)CO3)c2)=N1 | 9.42% |
| COc1ccc(S(=O)(=O)N2CCCCC2)cc1NC(=O)C1CC(=O)N(c2ccc3c(c2)OCCO3)C1 (configuration not stated) | 18.5% |
| Cc1ccc(NC(=O)C(C)c2cccc(C(=O)c3ccccc3)c2)cc1 (configuration not stated) | -10.9% |
| COC(=O)c1ccc(S(=O)(=O)N2CCC(c3nc4ccccc4o3)CC2)cc1 | -25.7% |
| COc1ccc(C(CNC(=O)c2cc3c(s2)CCCC3)N2CCOCC2)cc1 (configuration not stated) | 33.5% |
| Cc1c(C)n(Cc2ccc(Cl)cc2)c2ccc(C(=O)NCCCN3CCOCC3)cc12 | 25.9% |
| CCN1C(=O)N[C@@H](c2ccccc2)C(C(=O)OC)=C1C | -2.25% |
| CN1CCC(CN)(N2CCN(c3ccccc3)CC2)CC1 | 6.96% |
| CCOc1ccc(N2CC(C(=O)NCc3ccccn3)CC2=O)cc1 (configuration not stated) | 1.44% |
| CCN(CC(=O)NCc1cccs1)C(=O)c1ccc(OC)c(S(=O)(=O)N2CCOCC2)c1 | 5.14% |
| CC(C)CC(=O)N1CCN(Cc2ccccc2Br)CC1 | 8.5% |
| O=C(OCc1ccccc1F)c1ccc2c(c1)OCCO2 | 9.05% |
| CC(=O)OCC(COC(C)=O)OC(C)=O | 6.7% |
| O=C(Nc1ccc(N2CCOCC2)cc1)c1ccc(-c2ccccc2[N+](=O)[O-])o1 | 2.89% |
| COCCn1nnnc1C(c1cc2ccc(OC)cc2[nH]c1=O)N1CCc2ccccc2C1 (configuration not stated) | 56.8% (active) |
| O=C(c1ccc(Br)o1)N1CCN(CCOc2ccccc2)CC1 | 5.93% |
| O=C1COc2ccc(S(=O)(=O)Nc3ccc(OC(F)(F)F)cc3)cc2N1 | 11.8% |

| SMILES | inhibition |
| --- | --- |
| COc1ccc2sc(-c3ccccc3OC)c(-c3ccc(OCCN4CCCC4)cc3)c2c1 | 73.4% (active) |
| N=c1ccn(CC(=O)NC(N)=O)c2ccccc12 | -8.89% |
| CC(C)(C)CN1C(=O)C(=O)NC[C@H]1Cc1cccc2ccccc12 | -2.41% |
| CCOc1cc(NC(=S)NCCCN(C)C)c(OCC)cc1NC(=O)C1CC1 | -14.8% |
| Cc1oc2c(c1C(=O)N1CCOCC1)C(=O)c1ccccc1C2=O | 65.9% (active) |
| CCCCn1c(N)c(N(CC(C)C)C(=O)c2cccc(S(=O)(=O)N3CCN(C(C)=O)CC3)c2)c(=O)[nH]c1=O | 6.93% |
| CCOCCCNS(=O)(=O)Cc1ccccc1 | 5.85% |
| C#CCOCCOCCOCCNc1nc(N2CCN(C(=O)[C@H](CCCN=C(N)N)n3cc(C(N)[C@@H](C)CC)nn3)CC2)nc(N2CCN(C(=O)[C@H](CO)n3cc([C@@H](N)C(C)C)nn3)CC2)n1 (some centres not stated) | 1.97% |
| O=S(=O)(Nc1ccc(O)c2ccccc12)c1ccc(OC(F)(F)F)cc1 | 60.9% (active) |
| c1ccc(-n2nc3ccccc3n2)cc1 | 2.62% |
| CC[C@@H](C)[C@@H]1CN([C@@H](C)CN2CCC[C@H]2CN2C(N)=NC[C@H]2C(C)C)C(=N)N1CCc1ccc(Cl)c(Cl)c1 | 25.3% |
| CC[N+](C)(CC)CCC[n+]1c(-c2ccccc2)c2cc(N)ccc2c2ccc(N)cc21 | 98.2% (active) |
| COc1ccccc1C1C(C#N)=C(N)Oc2c1c(-c1ccccc1)nn2-c1ccccc1 (configuration not stated) | 42.2% (active) |
| O=C1CN(C(=O)COC(=O)/C=C/c2ccc(F)cc2)c2ccccc2N1 | 5.3% |
| CCCCNC(=O)C(C)N(CCN(C)C)C(=O)CCCN1C(=O)NC(c2ccc(Cl)cc2)C(C(=O)OCc2ccccc2)=C1C (configuration not stated) | 57.1% (active) |
| Cc1cc2oc(=O)cc(CN3CCN(Cc4ccccc4)CC3)c2cc1C | 17.9% |
| CCOc1ccc(NCCC(=O)c2ccc3c(c2)OCO3)cc1 | 4.39% |
| CCOc1cc(-c2nc3cc(C)ccn3c2NCC2CCCO2)ccc1O (configuration not stated) | 9.28% |
| CCC(=O)Nc1ccc(Nc2nc(Cl)nc(Nc3ccc(NC(=O)CC)cc3)n2)cc1 | -8.45% |
| CCOc1ccc(CNC(=O)C2CCCN(c3nnc(C)c4c(C)n(-c5ccccc5)nc34)C2)cc1 (configuration not stated) | 23.8% |
| COCC(C)OC(=O)c1c(N)n(CCCN2CCOCC2)c2nc3ccccc3nc12 (configuration not stated) | 50.9% (active) |
| CCOc1ccccc1NC(=O)Cn1nnc(C(=O)NCc2cccs2)c1N | -4.26% |
| C#CCOCCOCCOCCNc1nc(N2CCN(C(=O)C([C@@H](C)CC)n3cc(C(N)COC(=O)C(F)(F)F)nn3)CC2)nc(N2CCN(C(=O)[C@H](CCCCN)n3cc(C(N)CC(C)C)nn3)CC2)n1 (some centres not stated) | 4.38% |
| COc1cc(OC)cc(C(=O)OCC(=O)Nc2sccc2C(N)=O)c1 | -0.564% |
| CCOc1ccc(N(CC(=O)NCCc2ccc(OC)cc2)S(C)(=O)=O)cc1 | 5.5% |
| O=c1nc(N/N=C/c2ccco2)cn[nH]1 | 2.62% |

| SMILES | inhibition |
| --- | --- |
| CCCNC(=O)OC[C@H]1O[C@H](CCO/N=C/[C@@H](NS(=O)(=O)c2ccc(C)cc2)[C@H](C)/C=C/CC(=O)OC)C=C[C@@H]1Oc1ccc(OC)cc1 | 9.15% |
| CCC(CC)c1nnc(NC(=O)C2=COCCO2)s1 | 3.27% |
| COc1ccc(C2=NOC3(CC(=O)N(c4ccc(Cl)cc4)C3=O)C2)c(OC)c1 (configuration not stated) | 5.23% |
| Oc1ccc(N=Cc2c(O)ccc3ccccc23)cc1 | 87.2% (active) |
| O=C1CCCCC1C(=O)c1ccccc1 (configuration not stated) | -20% |
| CC1CN(C(=S)Nc2cccc(F)c2)CC(C)O1 (configuration not stated) | -7.38% |
| Cc1ccc2nc(N3CCN(C(=O)c4ccco4)CC3)sc2c1 | 41.9% (active) |
| CCOc1c2ccc(C(=O)NC3CCCc4ccccc43)cc2nn1CC (configuration not stated) | 5.11% |
| O=c1cc(N2CCCCC2)c(-c2ccccc2)nn1Cc1cccc(F)c1 | 44% (active) |
| C#CCOCCOCCOCCNc1nc(N2CCN(C(=O)CCCCCCCCCCNC(=O)[C@H]([C@@H](C)CC)n3cc(CCCCN=C(N)N)nn3)CC2)nc(N2CCN(C(=O)CCCCCCCCCCNC(=O)[C@H](CO)n3cc(CCCSC)nn3)CC2)n1 | 59.2% (active) |
| CCN1C(=O)c2cccc3c(N)ccc1c23 | 97.1% (active) |
| COC(=O)c1ccc(N2CCOCC2)c(NC(=O)c2ccc(Br)o2)c1 | -17.7% |
| CC(=O)c1c(C)[nH]c(C(=O)COC(=O)CCOc2ccc(C)cc2)c1C | 9.54% |
| COc1ccccc1-c1sc2ccccc2c1-c1ccc(Br)nc1 | 14.2% |
| CC1CCc2[nH]c3ccc(C(=O)N(C)CC(=O)Nc4cccc(F)c4)cc3c2C1 (configuration not stated) | 20.4% |
| Cc1cc(N2CCCC2)ccc1NC(=O)COc1ccc(Cl)cc1 | 62.2% (active) |
| CCOC(=O)N1CCC(=NNC(N)=O)CC1 | 1.89% |
| Cc1ccc(S(=O)(=O)N2CCN(C(=O)N3CCOCC3)CC2)c(C)c1 | -7.82% |
| CCN(CC)S(=O)(=O)c1cc([N+](=O)[O-])ccc1NNC(=O)Nc1ccccc1 | 7.25% |
| CC(C)=CC(=O)Nc1nnc(-c2ccc(F)cc2)s1 | 0.969% |
| Cc1ccc(Cl)c(OCC(=O)N(C)CC(=O)Nc2ccc(N3CCOCC3)cc2)c1 | 7.19% |
| COC(=O)c1ccc(COC(=O)C2CCN(S(=O)(=O)c3c(Cl)cccc3Cl)CC2)o1 | 0.83% |
| Cc1ccc(-c2cccc([C@H]3[C@@H]4C=CC[C@@H](C)[C@@H]4C(=O)N3Cc3ccccc3)c2)cc1 | 19.9% |
| COCCc1nn2c(=O)cc(COC(=O)c3cc(OC)c(OC)c(OC)c3)nc2s1 | -4.08% |
| COc1ccc(C2C(C#N)=C(N)Oc3cc(N)ccc32)cc1OC (configuration not stated) | -6.32% |
